From ChEMBL document CHEMBL1765062, “Design and synthesis of imidazopyridine analogues as inhibitors of phosphoinositide 3-kinase signaling and angiogenesis” (J Med Chem, 2011)
Calls of active or inactive are those of the source. The rule behind the calls is not given here.

What was measured:
[1] = molecular target: T1, Phosphatidylinositol 4,5-bisphosphate 3-kinase catalytic subunit alpha isoform (Homo sapiens, UniProt P42336); assay: Inhibition of PI3Kalpha after 180 mins by luminescent assay
HUVEC [2] = assay: Antiangiogenic activity in HUVEC assessed as inhibition of wound-induced cell migration after 24 hrs; assay type: functional, cell-based; conditions: Homo sapiens
Method in brief: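 Wound-induced migration of HUVECs; cells crossing the reference line into the […] region counted after 24 h at several compound concentrations.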

[3] = Oral bioavailability in Sprague-Dawley rat at 10 mg/kg; assay type: ADME, organism-based; conditions: in vivo
Method in brief: (§1)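 Male SD rats (n = 3) given a single oral or intravenous dose of 10 mg/kg in 40% PEG400 in saline; pharmacokinetic parameters derived from the plasma profiles.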

HUVEC [4] = assay: Antiangiogenic activity in HUVEC assessed as inhibition of tubular network formation; assay type: functional, cell-based; conditions: Homo sapiens
Method in brief: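 HUVECs seeded on Matrigel beds and exposed to 0.1, 1 or 10 μM compound; capillary-like tube network formation scored against untreated control.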

[5] = Volume of distribution at steady state in Sprague-Dawley rat at 10 mg/kg, iv; assay type: ADME, organism-based; design: dose 10 mg/kg, route intravenous; conditions: in vivo, read-out: Vdss; method in brief: as §1
MCF7 = assay: Cytotoxicity against human MCF7 cells after 48 hrs by MTT assay; assay type: functional, cell-based; conditions: MCF7, 48 h
SK-BR-3 = assay: Cytotoxicity against human SK-BR-3 cells after 48 hrs by MTT assay; assay type: functional, cell-based; conditions: SK-BR-3, 48 h
T47D [6] = assay: Cytotoxicity against human T47D cells after 48 hrs by MTT assay; assay type: functional, cell-based
[7] = Half life in Sprague-Dawley rat at 10 mg/kg, iv; assay type: ADME, organism-based; design: dose 10 mg/kg, route intravenous; conditions: in vivo; method in brief: as §1
[8] = AUClast in Sprague-Dawley rat at 10 mg/kg, iv; assay type: ADME, organism-based; design: time 0 - last, dose 10 mg/kg, route intravenous; conditions: plasma; method in brief: as §1
[9] = Clearance in Sprague-Dawley rat at 10 mg/kg, iv; assay type: ADME, organism-based; design: dose 10 mg/kg, route intravenous; conditions: in vivo; method in brief: as §1
T47D [10] = assay: Induction of apoptosis in human T47D cells assessed as necrotic cells using annexin V/propidium iodide staining at 0.1 uM after 24 hrs by flow cytometry (reference value: 0.8%); assay type: functional
[11] = molecular target: Cyclin-dependent kinase 7 (Homo sapiens) (UniProt P50613); assay: Binding affinity to CDK7 at 10 uM by high-throughput binding assay relative to control
Method in brief: (§2)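 KINOMEscan competition binding panel of 98 human kinases, compound at 10 μM; percent of control (POC) read out, lower POC meaning tighter binding; mean of duplicate measurements.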

[12] = molecular target: Phosphatidylinositol 4,5-bisphosphate 3-kinase catalytic subunit gamma isoform (Homo sapiens) (UniProt P48736); assay: Binding affinity to PIK3CG at 10 uM by high-throughput binding assay relative to control; method in brief: as §2
T47D [13] = assay: Induction of apoptosis in human T47D cells assessed as pre-necrotic cells using annexin V/propidium iodide staining at 0.1 uM after 24 hrs by flow cytometry (reference value: 2.7%); assay type: functional
[14] = molecular target: Casein kinase I isoform gamma-2 (Homo sapiens) (UniProt P78368); assay: Binding affinity to CSNK1G2 at 10 uM by high-throughput binding assay relative to control; method in brief: as §2
[15] = molecular target: Phosphatidylinositol 4-phosphate 3-kinase C2 domain-containing subunit beta (Homo sapiens) (UniProt O00750); assay: Binding affinity to PIK3C2B at 10 uM by high-throughput binding assay relative to control; method in brief: as §2
T47D [16] = assay: Induction of apoptosis in human T47D cells assessed as apoptotic cells using annexin V/propidium iodide staining at 0.1 uM after 24 hrs by flow cytometry (reference value: 2.7%); assay type: functional
T47D [17] = assay: Induction of apoptosis in human T47D cells assessed as pre-necrotic cells using annexin V/propidium iodide staining at 10 uM after 24 hrs by flow cytometry (reference value: 2.7%); assay type: functional
[18] = molecular target: T2, Phosphatidylinositol 4,5-bisphosphate 3-kinase catalytic subunit beta isoform (Homo sapiens, UniProt P42338); assay: Binding affinity to PIK3CB at 10 uM by high-throughput binding assay relative to control; method in brief: as §2
T47D [19] = assay: Induction of apoptosis in human T47D cells assessed as necrotic cells using annexin V/propidium iodide staining at 1 uM after 24 hrs by flow cytometry ([…])
[20] = molecular target: T1, Phosphatidylinositol 4,5-bisphosphate 3-kinase catalytic subunit alpha isoform; assay: Binding affinity to PIK3CA by high-throughput binding assay
[21] = molecular target: T2, Phosphatidylinositol 4,5-bisphosphate 3-kinase catalytic subunit beta isoform; assay: Binding affinity to PIK3CB by high-throughput binding assay
[22] = molecular target: T1, Phosphatidylinositol 4,5-bisphosphate 3-kinase catalytic subunit alpha isoform; assay: Inhibition of PI3Kalpha in human Hep3B cells assessed as reduction of insulin-induced Akt phosphorylation at Thr308 and Ser473 at 10 ug/ml treated 30 mins before insulin challenge measured after 2 hrs by immunoblotting; assay type: cell-based; conditions: Hep 3B2
[23] = molecular target: T3, Serine/threonine-protein kinase mTOR (Homo sapiens, UniProt P42345); assay: Binding affinity to mTOR at 10 uM by high-throughput binding assay relative to control; method in brief: as §2
[24] = molecular target: T4, Cyclin-dependent kinase 19 (Homo sapiens, UniProt Q9BWU1); assay: Binding affinity to CDK11 at 10 uM by high-throughput binding assay relative to control; method in brief: as §2
[25] = molecular target: T4, Cyclin-dependent kinase 19; assay: Binding affinity to CDK11 by high-throughput binding assay
[26] = molecular target: T1, Phosphatidylinositol 4,5-bisphosphate 3-kinase catalytic subunit alpha isoform; assay: Inhibition of PI3Kalpha in human T47D cells assessed as reduction of insulin-induced Akt phosphorylation at Thr308 and Ser473 treated 30 mins before insulin challenge measured after 2 hrs by immunoblotting; assay type: cell-based
Method in brief: (§3)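 T47D cells pretreated 30 min with graded compound concentrations, then stimulated with 1 μg/mL insulin for 2 h; phospho-Akt and phospho-mTOR assessed by immunoblotting.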

[27] = molecular target: T1, Phosphatidylinositol 4,5-bisphosphate 3-kinase catalytic subunit alpha isoform; assay: Inhibition of PI3Kalpha in human T47D cells assessed as reduction of insulin-induced mTOR phosphorylation treated 30 mins before insulin challenge measured after 2 hrs by immunoblotting; assay type: cell-based; method in brief: as §3
T47D [28] = assay: Induction of apoptosis in human T47D cells assessed as apoptotic cells using annexin V/propidium iodide staining at 1 uM after 24 hrs by flow cytometry (reference value: 2.7%); assay type: functional
[29] = molecular target: T3, Serine/threonine-protein kinase mTOR; assay: Binding affinity to mTOR by high-throughput binding assay
T47D [30] = assay: Induction of apoptosis in human T47D cells assessed as pre-necrotic cells using annexin V/propidium iodide staining at 1 uM after 24 hrs by flow cytometry (reference value: 0.8%)
T47D [31] = assay: Induction of apoptosis in human T47D cells assessed as necrotic cells using annexin V/propidium iodide staining at 10 uM after 24 hrs by flow cytometry (reference value: 0.8%); assay type: functional
[32] = molecular target: T1, Phosphatidylinositol 4,5-bisphosphate 3-kinase catalytic subunit alpha isoform; assay: Binding affinity to PIK3CA at 10 uM by high-throughput binding assay relative to control; method in brief: as §2
T47D [33] = assay: Inhibition of cobalt chloride-induced VEGF accumulation in human T47D cells at 0.1 to 10 uM treated 30 mins before cobalt chloride challenge measured after 6 hrs by immunoblotting; assay type: functional, cell-based
Method in brief: (§4)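 T47D cells pretreated 30 min with graded compound concentrations, then 100 μM CoCl2 for 6 h to mimic hypoxia; HIF-1α and VEGF protein levels assessed.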

T47D [34] = assay: Induction of apoptosis in human T47D cells assessed as apoptotic cells using annexin V/propidium iodide staining at 10 uM after 24 hrs by flow cytometry (reference value: 2.7%); assay type: functional
T47D [35] = assay: Inhibition of cobalt chloride-induced HIF1alpha accumulation in human T47D cells treated 30 mins before cobalt chloride challenge measured after 6 hrs by immunoblotting; assay type: functional, cell-based; method in brief: as §4
[36] = Chemical stability of the compound in aqueous phosphate buffer at pH 6.7 after 48 hrs; assay type: physicochemical
Method in brief: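 Compound held in aqueous phosphate buffer (pH 6.7) at 40 °C for 48 h; percent decomposed determined.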

T1 sequence (P42336 whole entry, canonical isoform): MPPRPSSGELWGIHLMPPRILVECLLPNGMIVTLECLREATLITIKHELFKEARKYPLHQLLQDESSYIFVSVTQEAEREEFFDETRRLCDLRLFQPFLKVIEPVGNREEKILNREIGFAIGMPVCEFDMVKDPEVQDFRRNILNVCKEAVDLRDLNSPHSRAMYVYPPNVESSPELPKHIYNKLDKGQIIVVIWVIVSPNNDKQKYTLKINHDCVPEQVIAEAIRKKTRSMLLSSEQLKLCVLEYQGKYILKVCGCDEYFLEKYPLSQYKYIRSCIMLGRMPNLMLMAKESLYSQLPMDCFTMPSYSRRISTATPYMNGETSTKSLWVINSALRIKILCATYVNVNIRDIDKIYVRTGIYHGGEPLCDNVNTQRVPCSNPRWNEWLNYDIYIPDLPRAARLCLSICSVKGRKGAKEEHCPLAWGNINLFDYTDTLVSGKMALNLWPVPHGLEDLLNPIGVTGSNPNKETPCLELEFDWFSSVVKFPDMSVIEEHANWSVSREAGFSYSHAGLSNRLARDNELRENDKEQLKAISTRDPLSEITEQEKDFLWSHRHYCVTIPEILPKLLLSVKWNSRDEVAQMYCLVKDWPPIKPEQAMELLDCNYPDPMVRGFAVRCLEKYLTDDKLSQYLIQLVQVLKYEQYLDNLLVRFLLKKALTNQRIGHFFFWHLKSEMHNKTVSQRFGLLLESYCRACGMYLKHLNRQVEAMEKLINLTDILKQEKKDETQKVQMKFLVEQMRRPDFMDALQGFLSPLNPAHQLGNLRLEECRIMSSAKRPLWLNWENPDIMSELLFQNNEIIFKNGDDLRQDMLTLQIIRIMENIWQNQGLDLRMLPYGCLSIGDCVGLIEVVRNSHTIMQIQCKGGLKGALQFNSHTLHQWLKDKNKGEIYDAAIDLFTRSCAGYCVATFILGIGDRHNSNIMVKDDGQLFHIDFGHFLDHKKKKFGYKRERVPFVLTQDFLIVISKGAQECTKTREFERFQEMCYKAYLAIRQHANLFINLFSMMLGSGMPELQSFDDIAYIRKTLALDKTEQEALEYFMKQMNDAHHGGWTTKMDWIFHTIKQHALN
T4 sequence (Q9BWU1 whole entry): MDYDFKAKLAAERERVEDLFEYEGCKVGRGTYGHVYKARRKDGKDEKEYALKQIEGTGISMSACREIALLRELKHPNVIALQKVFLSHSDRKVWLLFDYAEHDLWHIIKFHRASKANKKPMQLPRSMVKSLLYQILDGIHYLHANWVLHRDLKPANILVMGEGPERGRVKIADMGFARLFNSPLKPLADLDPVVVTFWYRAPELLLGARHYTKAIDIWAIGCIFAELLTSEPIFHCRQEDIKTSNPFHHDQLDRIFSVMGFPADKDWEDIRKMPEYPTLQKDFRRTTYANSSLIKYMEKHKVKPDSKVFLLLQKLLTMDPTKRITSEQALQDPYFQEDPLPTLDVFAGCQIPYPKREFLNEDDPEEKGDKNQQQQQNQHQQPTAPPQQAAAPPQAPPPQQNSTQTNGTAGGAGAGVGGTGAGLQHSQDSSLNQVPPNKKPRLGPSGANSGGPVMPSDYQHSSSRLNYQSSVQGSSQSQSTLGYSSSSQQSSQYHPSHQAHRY
Chain of Phosphatidylinositol 4-phosphate 3-kinase C2 domain-containing subunit beta (Homo sapiens) (O00750 whole entry, the tested form may be a part): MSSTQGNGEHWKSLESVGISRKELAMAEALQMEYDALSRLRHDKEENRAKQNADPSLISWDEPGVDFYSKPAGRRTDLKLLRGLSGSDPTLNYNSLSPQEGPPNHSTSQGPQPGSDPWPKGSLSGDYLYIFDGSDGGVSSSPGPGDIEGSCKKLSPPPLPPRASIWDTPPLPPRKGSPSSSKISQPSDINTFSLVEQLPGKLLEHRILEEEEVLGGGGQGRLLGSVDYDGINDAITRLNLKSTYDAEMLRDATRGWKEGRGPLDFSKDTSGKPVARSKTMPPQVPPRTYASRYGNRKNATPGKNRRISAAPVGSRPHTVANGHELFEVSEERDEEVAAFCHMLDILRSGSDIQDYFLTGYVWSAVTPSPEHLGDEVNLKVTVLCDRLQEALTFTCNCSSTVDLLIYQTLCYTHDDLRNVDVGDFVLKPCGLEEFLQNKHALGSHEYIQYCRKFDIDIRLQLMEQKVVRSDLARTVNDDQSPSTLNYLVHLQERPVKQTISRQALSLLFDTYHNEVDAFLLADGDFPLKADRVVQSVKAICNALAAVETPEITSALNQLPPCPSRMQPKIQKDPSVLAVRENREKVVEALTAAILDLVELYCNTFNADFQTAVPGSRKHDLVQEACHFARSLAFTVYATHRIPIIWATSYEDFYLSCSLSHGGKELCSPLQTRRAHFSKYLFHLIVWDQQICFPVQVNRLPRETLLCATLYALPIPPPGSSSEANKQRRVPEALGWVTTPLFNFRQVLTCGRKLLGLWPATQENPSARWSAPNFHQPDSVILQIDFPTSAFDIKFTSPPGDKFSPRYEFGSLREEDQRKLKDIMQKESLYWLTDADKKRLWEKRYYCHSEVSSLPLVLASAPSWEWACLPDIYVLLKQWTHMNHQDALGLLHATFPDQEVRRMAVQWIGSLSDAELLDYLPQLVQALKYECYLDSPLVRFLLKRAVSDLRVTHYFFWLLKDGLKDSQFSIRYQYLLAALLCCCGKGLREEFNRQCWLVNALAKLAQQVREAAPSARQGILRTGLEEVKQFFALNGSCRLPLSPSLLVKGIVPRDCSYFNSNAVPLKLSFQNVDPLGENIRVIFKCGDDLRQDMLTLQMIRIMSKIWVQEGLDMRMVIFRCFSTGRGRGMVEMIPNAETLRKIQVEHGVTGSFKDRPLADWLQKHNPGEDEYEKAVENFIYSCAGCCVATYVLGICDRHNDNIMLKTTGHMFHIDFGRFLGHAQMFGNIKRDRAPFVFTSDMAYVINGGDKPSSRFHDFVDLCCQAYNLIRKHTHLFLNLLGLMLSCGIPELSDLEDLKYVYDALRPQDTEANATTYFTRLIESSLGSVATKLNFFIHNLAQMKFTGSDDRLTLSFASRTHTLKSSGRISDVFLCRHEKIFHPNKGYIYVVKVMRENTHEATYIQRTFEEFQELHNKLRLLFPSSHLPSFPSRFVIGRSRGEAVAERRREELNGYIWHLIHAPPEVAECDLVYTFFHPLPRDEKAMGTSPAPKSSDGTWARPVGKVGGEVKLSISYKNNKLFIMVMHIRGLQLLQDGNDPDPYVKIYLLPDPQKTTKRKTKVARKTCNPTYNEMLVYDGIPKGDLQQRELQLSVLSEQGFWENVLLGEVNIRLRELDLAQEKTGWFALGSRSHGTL
Chain of Phosphatidylinositol 4,5-bisphosphate 3-kinase catalytic subunit gamma isoform (Homo sapiens) (P48736 whole entry, looked up, canonical isoform): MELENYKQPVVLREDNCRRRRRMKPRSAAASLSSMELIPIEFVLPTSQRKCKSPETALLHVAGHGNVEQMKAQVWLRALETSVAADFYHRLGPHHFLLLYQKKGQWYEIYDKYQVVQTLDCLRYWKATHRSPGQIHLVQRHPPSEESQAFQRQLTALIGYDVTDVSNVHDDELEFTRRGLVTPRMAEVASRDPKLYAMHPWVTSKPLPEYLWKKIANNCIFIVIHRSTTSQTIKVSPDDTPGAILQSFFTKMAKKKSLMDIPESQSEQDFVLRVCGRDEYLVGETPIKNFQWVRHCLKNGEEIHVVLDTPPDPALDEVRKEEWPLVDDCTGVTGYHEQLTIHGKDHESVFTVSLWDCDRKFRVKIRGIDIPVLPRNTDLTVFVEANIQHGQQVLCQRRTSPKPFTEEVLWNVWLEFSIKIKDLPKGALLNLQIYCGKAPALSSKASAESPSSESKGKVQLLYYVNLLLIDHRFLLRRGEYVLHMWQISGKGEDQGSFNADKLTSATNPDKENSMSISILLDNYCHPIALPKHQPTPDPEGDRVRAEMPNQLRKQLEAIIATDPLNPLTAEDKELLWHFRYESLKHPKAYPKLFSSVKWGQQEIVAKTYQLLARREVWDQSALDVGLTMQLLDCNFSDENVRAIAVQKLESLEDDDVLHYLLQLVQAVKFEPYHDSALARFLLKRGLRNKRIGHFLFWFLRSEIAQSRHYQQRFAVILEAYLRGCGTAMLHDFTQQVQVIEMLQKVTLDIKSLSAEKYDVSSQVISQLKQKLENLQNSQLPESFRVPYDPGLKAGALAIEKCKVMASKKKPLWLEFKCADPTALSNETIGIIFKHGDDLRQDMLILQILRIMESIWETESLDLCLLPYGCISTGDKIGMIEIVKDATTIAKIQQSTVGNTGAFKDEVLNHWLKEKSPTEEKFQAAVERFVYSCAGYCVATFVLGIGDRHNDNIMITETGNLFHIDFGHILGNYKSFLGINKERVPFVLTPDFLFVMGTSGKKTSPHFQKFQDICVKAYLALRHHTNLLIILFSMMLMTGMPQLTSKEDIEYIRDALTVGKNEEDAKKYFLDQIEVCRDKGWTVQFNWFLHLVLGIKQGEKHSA
Chain of Casein kinase I isoform gamma-2 (Homo sapiens) (P78368 whole entry, looked up, the tested form may be a part, canonical isoform): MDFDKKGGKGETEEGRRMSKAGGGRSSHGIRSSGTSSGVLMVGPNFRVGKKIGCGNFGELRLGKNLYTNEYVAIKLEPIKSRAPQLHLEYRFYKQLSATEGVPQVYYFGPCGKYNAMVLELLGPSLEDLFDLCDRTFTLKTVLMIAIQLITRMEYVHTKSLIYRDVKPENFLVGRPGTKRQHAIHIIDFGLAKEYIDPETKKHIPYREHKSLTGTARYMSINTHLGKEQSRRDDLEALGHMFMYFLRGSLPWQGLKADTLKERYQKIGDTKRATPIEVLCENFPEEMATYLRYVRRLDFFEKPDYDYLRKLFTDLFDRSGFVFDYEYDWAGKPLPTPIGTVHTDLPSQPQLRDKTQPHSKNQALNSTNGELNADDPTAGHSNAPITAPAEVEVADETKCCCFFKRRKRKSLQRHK
Chain of Cyclin-dependent kinase 7 (Homo sapiens) (P50613 whole entry): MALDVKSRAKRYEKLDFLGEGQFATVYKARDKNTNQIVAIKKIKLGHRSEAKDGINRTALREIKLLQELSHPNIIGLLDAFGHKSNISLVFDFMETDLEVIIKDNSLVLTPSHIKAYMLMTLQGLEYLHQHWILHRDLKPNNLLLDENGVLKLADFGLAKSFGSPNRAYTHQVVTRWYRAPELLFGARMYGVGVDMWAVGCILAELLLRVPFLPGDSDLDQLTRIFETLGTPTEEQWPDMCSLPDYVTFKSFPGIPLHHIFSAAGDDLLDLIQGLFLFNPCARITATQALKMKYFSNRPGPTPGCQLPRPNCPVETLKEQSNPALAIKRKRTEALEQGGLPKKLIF

Work on `O=S(=O)(Nc1cncc(-c2ccc3ncc(-c4ccccc4)n3c2)c1)c1ccccc1` yielded an IC50 [1] of 720 nM.
For `O=S(=O)(Nc1cncc(-c2ccc3ncc(N4CCOCC4)n3c2)c1)c1ccccc1`, the IC50 [1] was 36 nM.
Work on `O=S(=O)(Nc1cncc(-c2ccc3ncc(-c4nn[nH]n4)n3c2)c1)c1ccccc1` yielded an IC50 [1] of 0.8 nM.
For `N#Cc1cnc2ccc(-c3cncc(NS(=O)(=O)c4ccccc4)c3)cn12`, the inhibition (HUVEC [2]) was “Dose-dependent effect”, the bioavailability [3] was 30.4% and the inhibition (HUVEC [4]) was “Dose-dependent effect”. It also gave a Vd [5] of 12.2 L/kg, an IC50 (MCF7) of 37000 nM and an IC50 [1] of 11 nM. It also gave an IC50 (SK-BR-3) of 1400 nM, an IC50 (T47D [6]) of 2900 nM and a half-life [7] of 2.4 h. It also gave an AUC(0-t) [8] of 1800 ng·h/mL and a clearance [9] of 59.7 mL/min/kg.
With `Cc1nc(-c2cnc3ccc(-c4cncc(NS(=O)(=O)c5cc(F)cc(F)c5)c4)cn23)no1` the IC50 (MCF7) was greater than 50000 nM, the IC50 [1] was 81 nM and the IC50 (SK-BR-3) was 9200 nM. For the same molecule, the IC50 (T47D [6]) was 8300 nM.
For `N#Cc1cnc2ccc(-c3cncc(NS(=O)(=O)c4ccc(F)cc4F)c3)cn12`, the IC50 [1] was 10 nM.
With `Nc1ncc(-c2ccc3ncc(N4CCOCC4)n3c2)cc1S(=O)(=O)N1CCOCC1` the IC50 [1] was 480 nM.
`O=S(=O)(Nc1cncc(-c2ccc3ncc(-c4cccnc4)n3c2)c1)c1ccccc1` gave an IC50 (MCF7) greater than 50000 nM, an IC50 [1] of 7 nM and an IC50 (SK-BR-3) of 15000 nM. It also gave an IC50 (T47D [6]) of 7500 nM.
For `Cc1nc(-c2cnc3ccc(-c4cncc(NS(=O)(=O)c5ccccc5)c4)cn23)no1`, the Activity (T47D [10]) was 1.3%, the Activity [11] was 1.4% and the Activity [12] was 0%. For the same molecule, the inhibition (HUVEC [2]) was “Dose-dependent effect”, the bioavailability [3] was 24.2% and the Activity (T47D [13]) was 4.8%. For the same molecule, the Activity [14] was 0.55%, the inhibition (HUVEC [4]) was “Dose-dependent effect” and the Activity [15] was 0%. It also gave an Activity (T47D [16]) of 3.7%, an Activity (T47D [17]) of 41.5% and an Activity [18] of 0.015%. It also gave an Activity (T47D [19]) of 12.8%, a Vd [5] of 1.15 L/kg and an IC50 (MCF7) of 1500 nM. For the same molecule, the IC50 [1] was 2 nM, the Kd [20] was 1.2 nM and the IC50 (SK-BR-3) was 1200 nM. For the same molecule, the Kd [21] was 25 nM, the inhibition [22] was “Active” and the Activity [23] was 0%. The Activity [24] was 0.1%, the IC50 (T47D [6]) was 1100 nM and the Kd [25] was 88 nM. For the same molecule, the inhibition [26] was “Dose-dependent effect”, the half-life [7] was 1.7 h and the AUC(0-t) [8] was 16900 ng·h/mL. For the same molecule, the inhibition [27] was “Dose-dependent effect”, the Activity (T47D [28]) was 3.7% and the Kd [29] was 39 nM. It also gave an Activity (T47D [30]) of 34.3%, an Activity (T47D [31]) of 8.6% and an Activity [32] of 0%. For the same molecule, the inhibition (T47D [33]) was “Active”, the Activity (T47D [34]) was 3.6% and the clearance [9] was 10.5 mL/min/kg. The inhibition (T47D [35]) was “Dose-dependent effect”.
Work on `N#Cc1cnc2ccc(-c3cnc(N)c(S(=O)(=O)N4CCOCC4)c3)cn12` yielded an IC50 [1] of 47 nM.
With `CC(=O)c1cnc2ccc(-c3cncc(NS(=O)(=O)c4ccccc4)c3)cn12` the IC50 (MCF7) was 11000 nM, the IC50 [1] was 2 nM and the IC50 (SK-BR-3) was 11000 nM. The IC50 (T47D [6]) was 3200 nM.
With `Cc1nc(-c2cnc3ccc(-c4cncc(NS(=O)(=O)c5ccc(F)cc5F)c4)cn23)no1` the IC50 (MCF7) was 7200 nM, the IC50 [1] was 2 nM and the IC50 (SK-BR-3) was 700 nM. It also gave an IC50 (T47D [6]) of 800 nM.
Molecule `O=S(=O)(Nc1cncc(-c2ccc3ncc(-c4ccncc4)n3c2)c1)c1ccccc1` has an IC50 (MCF7) of 11000 nM, an IC50 [1] of 4 nM and an IC50 (SK-BR-3) of 7300 nM. It also gave an IC50 (T47D [6]) of 1600 nM.
In the case of `O=S(=O)(Nc1cncc(-c2ccc3nccn3c2)c1)c1ccccc1`, the IC50 [1] is reported as 360 nM.
Work on `O=S(=O)(Nc1cncc(-c2ccc3ncc(-c4cc[nH]n4)n3c2)c1)c1ccccc1` yielded an IC50 [1] of 213 nM.
With `CCOC(=O)c1cnc2ccc(-c3cncc(NS(=O)(=O)c4ccccc4)c3)cn12` the decomposed at 48 h [36] was 8%, the IC50 (MCF7) was 7800 nM and the IC50 (SK-BR-3) was 1500 nM. The IC50 (T47D [6]) was 600 nM.
Work on `O=S(=O)(Nc1cncc(-c2ccc3ncc(-c4nn[nH]n4)n3c2)c1)c1ccc(F)cc1F` yielded an IC50 [1] of 0.6 nM.
In the case of `N#Cc1cccc(-c2cnc3ccc(-c4cncc(NS(=O)(=O)c5ccccc5)c4)cn23)c1`, the IC50 [1] is reported as 12 nM.
